Experimental data: ChEMBL document CHEMBL1124558, “Differential effects of a series of hydroxamic acid derivatives on 5-lipoxygenase and cyclooxygenase from neutrophils and 12-lipoxygenase from platelets and their in vivo effects on inflammation and anaphylaxis” (J Med Chem, 1989)

Key:
[1] = biological target: T1, Polyunsaturated fatty acid 5-lipoxygenase (Homo sapiens, UniProt P09917); test: In vitro inhibitory activity against polymorphonuclear leukocyte 5-lipoxygenase in human cell at 10 uM
T1 sequence (P09917 whole entry): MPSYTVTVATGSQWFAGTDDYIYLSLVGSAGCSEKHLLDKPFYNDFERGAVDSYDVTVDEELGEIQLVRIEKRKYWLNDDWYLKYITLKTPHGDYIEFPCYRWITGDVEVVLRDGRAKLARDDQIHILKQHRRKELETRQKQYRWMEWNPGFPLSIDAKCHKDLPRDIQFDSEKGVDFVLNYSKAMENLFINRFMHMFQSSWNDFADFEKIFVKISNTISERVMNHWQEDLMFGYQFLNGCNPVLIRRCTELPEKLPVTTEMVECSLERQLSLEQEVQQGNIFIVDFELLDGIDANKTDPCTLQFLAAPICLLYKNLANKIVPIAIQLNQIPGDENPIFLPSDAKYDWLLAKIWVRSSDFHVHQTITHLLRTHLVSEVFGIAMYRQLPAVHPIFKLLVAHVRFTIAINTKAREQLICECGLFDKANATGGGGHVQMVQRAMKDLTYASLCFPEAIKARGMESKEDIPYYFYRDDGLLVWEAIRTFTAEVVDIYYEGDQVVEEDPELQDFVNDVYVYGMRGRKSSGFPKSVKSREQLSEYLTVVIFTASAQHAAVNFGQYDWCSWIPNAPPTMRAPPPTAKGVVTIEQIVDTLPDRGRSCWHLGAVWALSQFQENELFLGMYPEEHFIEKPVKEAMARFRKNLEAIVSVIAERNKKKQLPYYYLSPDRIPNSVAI
Method in brief: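 Human PMNs from venous blood of a healthy volunteer (EDTA) were purified by dextran sedimentation, a Percoll gradient and NH4Cl red-cell lysis (>90% pure). They were held in Ca/Mg PBS with 1 mg/mL glucose and 1 μM indomethacin, then challenged with A23187 (0.8 μM) and [14C]arachidonic acid (4 μM) for 3 min. 5-HETE was measured by TLC and scintillation counting.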

[2] = biological target: T2, Arachidonate 12-lipoxygenase (Rattus norvegicus) (UniProt Q02759); test: In vitro inhibitory activity against rat platelet 12-lipoxygenase at 30 uM
T2 sequence (whole entry): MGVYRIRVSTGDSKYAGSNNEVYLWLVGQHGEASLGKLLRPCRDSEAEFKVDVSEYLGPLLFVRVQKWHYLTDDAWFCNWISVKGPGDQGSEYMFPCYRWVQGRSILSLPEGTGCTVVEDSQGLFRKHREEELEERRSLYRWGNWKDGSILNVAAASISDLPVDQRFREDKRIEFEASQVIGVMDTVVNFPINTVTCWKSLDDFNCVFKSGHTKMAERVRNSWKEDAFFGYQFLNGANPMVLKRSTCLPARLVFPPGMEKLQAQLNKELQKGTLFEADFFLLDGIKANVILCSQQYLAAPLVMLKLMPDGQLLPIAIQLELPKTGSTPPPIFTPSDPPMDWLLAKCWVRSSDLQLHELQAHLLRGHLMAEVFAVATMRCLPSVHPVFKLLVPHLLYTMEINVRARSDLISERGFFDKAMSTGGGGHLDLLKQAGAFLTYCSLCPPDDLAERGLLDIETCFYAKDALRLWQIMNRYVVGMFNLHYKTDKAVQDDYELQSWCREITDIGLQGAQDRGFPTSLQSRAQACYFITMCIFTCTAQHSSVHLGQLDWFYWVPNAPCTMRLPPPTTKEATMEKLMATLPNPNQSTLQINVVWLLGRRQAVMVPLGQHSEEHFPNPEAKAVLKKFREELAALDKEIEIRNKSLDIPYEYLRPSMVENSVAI
Method in brief: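 Cell-free cytosolic 12-lipoxygenase from Sprague-Dawley rat platelets (0.4 mg/mL), preincubated 5 min at 30 °C with compound in DMSO (≤0.1% final), 25 mM Tris pH 7.4, 1 μM indomethacin, 100 μM glutathione; reaction started with 6 μM [14C]arachidonic acid and quenched with citric acid/NDGA after 3 min. 12-HETE isolated by TLC and counted by scintillation; % inhibition, duplicate.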

[3] = biological target: T3, Polyunsaturated fatty acid 5-lipoxygenase (Rattus norvegicus) (UniProt P12527); test: In vitro inhibitory activity against polymorphonuclear leukocyte 5-lipoxygenase in rat cell at 1 uM
T3 sequence (whole entry): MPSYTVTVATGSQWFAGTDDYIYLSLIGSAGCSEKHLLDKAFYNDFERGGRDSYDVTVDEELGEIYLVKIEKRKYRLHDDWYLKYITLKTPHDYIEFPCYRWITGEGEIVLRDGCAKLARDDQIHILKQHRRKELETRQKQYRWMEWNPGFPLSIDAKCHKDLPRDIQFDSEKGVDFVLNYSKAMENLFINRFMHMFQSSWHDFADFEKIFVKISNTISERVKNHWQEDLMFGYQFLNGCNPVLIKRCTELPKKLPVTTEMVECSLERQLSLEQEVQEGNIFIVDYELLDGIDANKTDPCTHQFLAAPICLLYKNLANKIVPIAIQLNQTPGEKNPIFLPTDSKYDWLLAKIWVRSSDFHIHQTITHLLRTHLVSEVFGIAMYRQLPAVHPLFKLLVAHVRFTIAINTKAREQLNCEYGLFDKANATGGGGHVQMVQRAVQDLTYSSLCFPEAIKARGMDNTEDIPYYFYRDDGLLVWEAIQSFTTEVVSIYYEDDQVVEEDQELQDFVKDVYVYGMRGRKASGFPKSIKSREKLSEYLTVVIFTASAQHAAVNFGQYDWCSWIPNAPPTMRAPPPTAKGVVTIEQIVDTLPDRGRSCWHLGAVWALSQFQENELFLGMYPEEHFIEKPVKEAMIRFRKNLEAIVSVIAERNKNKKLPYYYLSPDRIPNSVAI
Method in brief: (§1)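 Intact glycogen-elicited peritoneal PMNs pooled from 4–5 Sprague-Dawley rats (250 g), preincubated 5 min at 30 °C with compound in DMSO (≤0.1% final) plus 1 μM indomethacin. Challenge with [14C]arachidonic acid (4 μM) and A23187 (0.8 μM) for 3 min. Extraction, TLC, 5-HETE by scintillation counting.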

[4] = biological target: T4, Cyclooxygenase (Rattus norvegicus) (UniProt P35355+Q63921); test: Inhibition of Prostaglandin G/H synthase in rat polymorphonuclear leukocytes; assay type: cell-based; set-up: concentration or dose not given beside the values; conditions: concentration not given here
Method in brief: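 Homogenate of glycogen-elicited rat peritoneal PMNs in 0.1 M Tris-HCl pH 8.2 with 10 μM NDGA, preincubated 5 min at 37 °C with compound (≤0.1% DMSO). [14C]arachidonic acid (8 μM) added with 4 mM glutathione and epinephrine; 10 min reaction. TxB2 and PGF2α separated by TLC and counted.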

Cavia porcellus [5] = test: In vivo inhibitory activity against guinea pig systemic anaphylaxis when administered a compound dose (50 mg/kg) perorally; assay type: functional; conditions: po
Method in brief: (§2)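 Male Hartley guinea pigs sensitised ip with ovalbumin (2.7 mg/kg) plus LPS adjuvant, then challenged 2 weeks later with 1% ovalbumin aerosol for 30 s. Pretreated with pyrilamine, indomethacin and propranolol 20 min before challenge. Compound given in PEG 400 1 h before challenge.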

[6] = biological target: T1, Polyunsaturated fatty acid 5-lipoxygenase; test: In vitro inhibition of polymorphonuclear leukocyte derived human 5-lipoxygenase
Method in brief: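 PMNs from venous blood of healthy volunteers, isolated by dextran sedimentation and Percoll gradient (>90% pure) and held in Ca/Mg PBS with 1 mg/mL glucose and 1 μM indomethacin. Challenged with calcium ionophore and [14C]arachidonic acid for 3 min. 5-HETE measured by TLC and scintillation counting; IC50 read graphically.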

Cavia porcellus [7] = test: In vivo inhibitory activity against guinea pig systemic anaphylaxis when administered a compound dose (10 mg/kg) intravenously; assay type: functional; conditions: iv
[8] = biological target: T5, Polyunsaturated fatty acid 5-lipoxygenase (Rattus norvegicus, UniProt P12527); test: In vitro inhibition of rat polymorphonuclear leukocyte 5-lipoxygenase; method in brief: as §1
T5 sequence (P12527 whole entry): T3 sequence (whole entry)

Mus musculus [9] = test: In vivo inhibition of mouse ear inflammation; assay type: functional; set-up: concentration or dose not given beside the values
Method in brief: (§3)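 Compound or ethanol vehicle applied topically to one ear of male DBA/2J mice 60 min before arachidonic acid (2 mg/ear). […] Groups of 5 mice.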

[10] = biological target: T6, Cysteinyl leukotriene receptor 1 (Cavia porcellus, UniProt Q2NNR5); test: Activity to bind against [3H]LTD4 radioligand in guinea pig
T6 sequence (Q2NNR5 whole entry): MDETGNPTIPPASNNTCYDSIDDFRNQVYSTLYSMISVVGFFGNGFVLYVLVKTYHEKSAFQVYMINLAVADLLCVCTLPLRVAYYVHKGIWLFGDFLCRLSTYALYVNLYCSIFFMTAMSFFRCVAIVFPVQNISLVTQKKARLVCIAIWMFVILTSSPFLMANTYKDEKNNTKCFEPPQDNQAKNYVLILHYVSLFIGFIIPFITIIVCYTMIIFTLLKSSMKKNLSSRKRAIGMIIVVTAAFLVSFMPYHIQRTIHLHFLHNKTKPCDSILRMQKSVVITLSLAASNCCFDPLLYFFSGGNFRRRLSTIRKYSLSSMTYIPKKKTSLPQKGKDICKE

Cavia porcellus [11] = test: In vivo inhibitory activity against guinea pig systemic anaphylaxis when administered a compound dose (60 mg/kg) perorally; assay type: functional; conditions: po; method in brief: as §2
Mus musculus [12] = test: In vivo inhibitory activity against mouse ear inflammation when administered a compound dose (1 mg/ear); assay type: functional; method in brief: as §3
[13] = biological target: T4, Cyclooxygenase (Rattus norvegicus); test: In vitro inhibitory activity against rat polymorphonuclear leukocyte Prostaglandin G/H synthase; assay type: protein assay; conditions: concentration not given here
Method in brief: (§4)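 Glycogen-elicited peritoneal PMNs from Sprague-Dawley rats were homogenized at 0 °C in 0.1 M Tris-HCl pH 8.2 with 10 μM NDGA. Compound (DMSO ≤0.1%) was preincubated 5 min at 37 °C, then 8 μM [14C]arachidonic acid with 4 mM glutathione and epinephrine was added for 10 min. TxB2 and PGF2α were measured by TLC and scintillation counting.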

Cyclooxygenase = biological target: T7, Cyclooxygenase (Rattus norvegicus, UniProt P35355+Q63921); test: In vitro inhibitory activity against rat polymorphonuclear leukocyte Prostaglandin G/H synthase at 100 uM; assay type: protein assay; method in brief: as §4
T7 sequence (P35355 whole entry): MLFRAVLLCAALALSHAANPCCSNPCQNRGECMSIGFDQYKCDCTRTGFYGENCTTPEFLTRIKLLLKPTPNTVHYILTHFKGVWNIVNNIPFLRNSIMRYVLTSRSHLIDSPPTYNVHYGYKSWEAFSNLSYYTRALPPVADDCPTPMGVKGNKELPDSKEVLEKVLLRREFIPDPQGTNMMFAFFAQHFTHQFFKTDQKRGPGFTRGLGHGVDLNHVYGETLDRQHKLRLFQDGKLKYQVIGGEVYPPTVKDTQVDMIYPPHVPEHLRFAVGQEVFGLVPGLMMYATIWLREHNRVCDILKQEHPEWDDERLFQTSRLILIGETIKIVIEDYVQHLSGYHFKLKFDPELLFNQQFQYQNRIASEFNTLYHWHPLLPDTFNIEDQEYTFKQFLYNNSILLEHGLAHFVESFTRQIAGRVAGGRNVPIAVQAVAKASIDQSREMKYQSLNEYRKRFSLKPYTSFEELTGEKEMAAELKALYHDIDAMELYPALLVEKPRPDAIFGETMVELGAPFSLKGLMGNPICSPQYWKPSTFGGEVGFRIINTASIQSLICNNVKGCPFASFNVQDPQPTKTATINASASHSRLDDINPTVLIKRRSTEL
T7 sequence (Q63921 whole entry): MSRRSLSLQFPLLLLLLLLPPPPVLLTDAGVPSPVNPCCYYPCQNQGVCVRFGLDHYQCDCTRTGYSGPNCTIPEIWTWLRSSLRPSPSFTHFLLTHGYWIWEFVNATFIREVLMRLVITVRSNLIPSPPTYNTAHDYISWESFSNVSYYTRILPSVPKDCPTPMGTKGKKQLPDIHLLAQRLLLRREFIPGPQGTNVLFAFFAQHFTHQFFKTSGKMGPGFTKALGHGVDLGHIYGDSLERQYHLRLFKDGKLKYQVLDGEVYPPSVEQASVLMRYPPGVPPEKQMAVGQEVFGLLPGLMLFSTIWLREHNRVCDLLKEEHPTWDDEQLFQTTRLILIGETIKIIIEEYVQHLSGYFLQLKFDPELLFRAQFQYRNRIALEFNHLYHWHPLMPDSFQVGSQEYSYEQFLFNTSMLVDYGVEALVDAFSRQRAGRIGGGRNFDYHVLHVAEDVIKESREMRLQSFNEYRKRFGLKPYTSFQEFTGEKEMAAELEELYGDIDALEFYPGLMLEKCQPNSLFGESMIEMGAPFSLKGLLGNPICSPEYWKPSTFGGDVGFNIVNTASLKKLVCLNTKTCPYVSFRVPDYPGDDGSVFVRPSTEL

[14] = biological target: T3, Polyunsaturated fatty acid 5-lipoxygenase (Rattus norvegicus); test: In vitro inhibitory activity against polymorphonuclear leukocyte 5-lipoxygenase in rat cell at 10 uM; method in brief: as §1
12-lipoxygenase = 12-lipoxygenase (Rattus norvegicus, UniProt F1LQ70); test: In vitro inhibitory activity against rat platelet 12-lipoxygenase
Sequence of 12-lipoxygenase (F1LQ70 whole entry, looked up): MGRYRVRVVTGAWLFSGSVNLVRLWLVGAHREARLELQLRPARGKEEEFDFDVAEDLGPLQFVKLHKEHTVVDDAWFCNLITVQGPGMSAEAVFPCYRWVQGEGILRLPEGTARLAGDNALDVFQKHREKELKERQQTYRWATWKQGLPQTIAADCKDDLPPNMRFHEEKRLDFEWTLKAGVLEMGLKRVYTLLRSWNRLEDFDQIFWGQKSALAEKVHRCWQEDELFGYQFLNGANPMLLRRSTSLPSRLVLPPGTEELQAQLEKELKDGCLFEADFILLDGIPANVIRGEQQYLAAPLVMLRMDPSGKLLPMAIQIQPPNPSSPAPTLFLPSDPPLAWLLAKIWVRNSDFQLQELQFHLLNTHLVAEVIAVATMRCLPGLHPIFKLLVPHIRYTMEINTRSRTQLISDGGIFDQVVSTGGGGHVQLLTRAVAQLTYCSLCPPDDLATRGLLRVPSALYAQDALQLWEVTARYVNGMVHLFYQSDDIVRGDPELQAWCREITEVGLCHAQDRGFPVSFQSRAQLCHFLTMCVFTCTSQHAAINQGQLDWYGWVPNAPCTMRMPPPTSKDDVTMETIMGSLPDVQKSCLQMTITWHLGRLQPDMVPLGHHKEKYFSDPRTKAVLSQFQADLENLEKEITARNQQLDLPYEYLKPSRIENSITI

Cavia porcellus [15] = test: In vivo inhibitory activity against guinea pig systemic anaphylaxis when administered a compound dose (200 mg/kg) perorally; assay type: functional; conditions: po; method in brief: as §2

O=C(/C=C/c1ccc(OCc2ccccc2)cc1)N(O)CCc1ccccc1
Inhibition [1]: < 10%
inhibition [2]: 3%
inhibition [3]: 24%
inhibition [4]: < 10%

O=C(CCCc1ccccc1)N(O)CCc1ccccc1
inhibition in vivo at 50 mg/kg (Cavia porcellus [5]): 17%
IC50 [6]: 180 nM
inhibition in vivo at 10 mg/kg (Cavia porcellus [7]): 50%
inhibition [4]: 44%
IC50 [8]: 300 nM
Inhibition (Mus musculus [9]): 56%

CN(O)C(=O)Cc1ccc(OCc2ccc3ccccc3n2)cc1
Ki [10]: 1000 nM
IC50 [6]: 1000 nM
inhibition in vivo at 60 mg/kg (Cavia porcellus [11]): 94%
IC50 [8]: 350 nM
Inhibition (Mus musculus [12]): 48%
inhibition [13]: < 10%

O=C(O)CCCCN(O)C(=O)Cc1ccc(OCc2ccccc2)cc1
Inhibition (Cyclooxygenase): 50%
inhibition [14]: 21%

O=C(Cc1ccc(OCc2ccccc2)cc1)N(O)CCc1ccccc1
Ki (12-lipoxygenase): 1600 nM
inhibition in vivo at 200 mg/kg (Cavia porcellus [15]): 17%
inhibition [4]: < 10%
Inhibition (Mus musculus [9]): 39%
